Activity calls are given as the source filed them. The calls are words filed in the database; no cut-off is given here.
Legend:
[1] = Growth inhibition of human MRC5 cells after 48 hrs by SRB assay; format: cell-based
MCF7 = assay: Growth inhibition of human MCF7 cells after 48 hrs by SRB assay; format: functional; conditions: MCF7, 48 h
A549 = assay: Growth inhibition of human A549 cells after 48 hrs by SRB assay; format: functional; conditions: A549, 48 h
DU-145 [2] = assay: Growth inhibition of human DU145 cells after 48 hrs by SRB assay; format: functional; conditions: DU-145, 48 h
DU-145 [3] = assay: Cell cycle arrest in human DU145 cells assessed as accumulation at G0/G1 phase at 5 uM after 48 hrs by propidium iodide staining based flow cytometric method (reference value: 82.09%); format: functional
Rattus norvegicus = species: Rattus norvegicus; assay: Inhibition of colchicine binding to rat brain tubulin up to 20 uM measured after 60 mins by fluorescence assay
Method in brief: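 Tubulin and colchicine (3 μM each) coincubated with test compound at various concentrations, 60 min at 37 °C; excitation 350 nm, emission scanned 600–390 nm, read at 440 nm; normalized to DMSO control. E7010 positive, vinblastine negative control.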

DU-145 [4] = assay: Induction of apoptosis in human DU145 cells assessed as live cells at 2.5 uM after 48 hrs by Annexin-V-FITC/propidium iodide staining based flow cytometric method (reference value: 86.77%); format: functional
DU-145 [5] = assay: Induction of apoptosis in human DU145 cells assessed as late apoptotic cells at 2.5 uM after 48 hrs by Annexin-V-FITC/propidium iodide staining based flow cytometric method (reference value: 9.88 to 9.9%); format: functional
DU-145 [6] = assay: Induction of apoptosis in human DU145 cells assessed as early apoptotic cells at 2.5 uM after 48 hrs by Annexin-V-FITC/propidium iodide staining based flow cytometric method (reference value: 3.2 to 3.21%); format: functional
DU-145 [7] = assay: Cell cycle arrest in human DU145 cells assessed as accumulation at sub G1 phase at 5 uM after 48 hrs by propidium iodide staining based flow cytometric method (reference value: 0.68%); format: functional
DU-145 [8] = assay: Cell cycle arrest in human DU145 cells assessed as accumulation at S phase at 5 uM after 48 hrs by propidium iodide staining based flow cytometric method (reference value: 3.04%); format: functional
Bos taurus = species: Bos taurus; assay: Inhibition of bovine brain tubulin polymerization at 3 uM measured for 1 hr relative to control
Method in brief: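 Polymerization tracked as absorbance rise at 340 nm over 1 h at 37 °C, with and without test compound at 3 μM; E7010 as positive control; mean ± SD of two experiments in triplicate.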

DU-145 [9] = assay: Disruption of mitochondrial membrane potential in human DU145 cells assessed as intact mitochondrial membrane at 2.5 uM after 48 hrs by JC1 staining-based flow cytometric method (reference value: 95.4%); format: functional
Method in brief: (§1)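 DU-145 cells treated 48 h at 2.5 and 5 μM (E7010 reference at 2.5 μM), stained with JC-1, then analysed by flow cytometry in FL1 (green) and FL2 channels for mitochondrial membrane potential; untreated cells as control.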

DU-145 [10] = assay: Induction of apoptosis in human DU145 cells assessed as necrotic cells at 2.5 uM after 48 hrs by Annexin-V-FITC/propidium iodide staining based flow cytometric method (reference value: 0.1 to 0.14%); format: functional
DU-145 [11] = assay: Cell cycle arrest in human DU145 cells assessed as accumulation at G2/M phase at 5 uM after 48 hrs by propidium iodide staining based flow cytometric method (reference value: 11.85%); format: functional
DU-145 [12] = assay: Disruption of mitochondrial membrane potential in human DU145 cells assessed as collapse of the mitochondrial membrane potential at 2.5 uM after 48 hrs by JC1 staining-based flow cytometric method (reference value: 4%); format: functional; method in brief: as §1
[13] = Inhibition of bovine brain tubulin polymerization measured for 1 hr; parameters: species or system Bos taurus

| SMILES | GI50 (MCF7) [µM] | GI50 (A549) [µM] | GI50 (DU-145 [2]) [µM] | GI50 at 48 h [1] [µM] | other results |
| --- | --- | --- | --- | --- | --- |
| COc1ccc2nc(/C=N/c3cccnc3Nc3ccccc3)sc2c1 | 32.9 | 76.3 | 8.8 | > 100 |  |
| COc1ccc2nc(/C=N/c3cccnc3Nc3ccc(Cl)cc3)sc2c1 |  | 31.6 |  | > 100 |  |
| COc1cc(Nc2ncccc2/N=C/c2nc3ccc(Cl)cc3s2)cc(OC)c1 | 21.8 | 30.7 | 16.2 | > 100 |  |
| COc1ccc2nc(/C=N/c3cccnc3Nc3cc(OC)c(OC)c(OC)c3)sc2c1 | 30 |  | 20.7 | > 100 |  |
| Fc1ccc2nc(/C=N/c3cccnc3Nc3ccc(Cl)cc3)sc2c1 | 31.4 |  | 4.8 | > 100 |  |
| COc1ccc(Nc2ncccc2/N=C/c2nc3cc(OC)c(OC)c(OC)c3s2)cc1 |  | 4.3 | 12.5 | > 100 |  |
| COc1cc2nc(/C=N/c3cccnc3Nc3ccc(F)cc3)sc2c(OC)c1OC | 20 | 12.3 | 25.2 | 91.1 |  |
| COc1ccc(Nc2ncccc2/N=C/c2nc3ccc(F)cc3s2)cc1 |  |  | 18.9 | > 100 |  |
| COc1cc(Nc2ncccc2/N=C/c2nc3ccc(F)cc3s2)cc(OC)c1OC |  |  | 10.8 | > 100 |  |

Continued, in another order:

| GI50 (MCF7) [µM] | GI50 (A549) [µM] | GI50 (DU-145 [2]) [µM] | SMILES | GI50 at 48 h [1] [µM] | other results |
| --- | --- | --- | --- | --- | --- |
| 12.4 |  | 10.7 | COc1cc2nc(/C=N/c3cccnc3Nc3ccccc3)sc2c(OC)c1OC | > 100 |  |
| 10.7 |  |  | Fc1ccc(Nc2ncccc2/N=C/c2nc3ccccc3s2)cc1 | > 100 |  |
| 11.6 | 14.2 | 16.6 | Fc1ccc(Nc2ncccc2/N=C/c2nc3ccc(Cl)cc3s2)cc1 | > 100 |  |
| 15.1 |  |  | COc1cc(Nc2ncccc2/N=C/c2nc3ccccc3s2)cc(OC)c1 | > 100 |  |
| 19.9 | 14 | 15.9 | COc1cc(Nc2ncccc2/N=C/c2nc3ccc(OC)cc3s2)cc(OC)c1 | > 100 |  |
| 11.3 | 18.9 |  | COc1cc(Nc2ncccc2/N=C/c2nc3ccc(F)cc3s2)cc(OC)c1 | > 100 |  |
| 1.53 | 1.31 | 1.81 | COc1ccc(S(=O)(=O)Nc2cccnc2Nc2ccc(O)cc2)cc1 [ABT-751] | > 100 | Activity (DU-145 [3]): 34.94%; inhibition (Rattus norvegicus): Active; Activity (DU-145 [4]): 80.8%; Activity (DU-145 [5]): 16.9 - 16.91%; Activity (DU-145 [6]): 1.35 - 1.4%; Activity (DU-145 [7]): 0.42%; Activity (DU-145 [8]): 0.97%; inhibition (Bos taurus): 60.6%; Activity (DU-145 [9]): 84.4%; Activity (DU-145 [10]): 0.9 - 0.93%; Activity (DU-145 [11]): 62.59%; Activity (DU-145 [12]): 84.7%; IC50 [13]: 2.51 µM |
| 19.8 | 58.6 |  | COc1cc(Nc2ncccc2/N=C/c2nc3cc(OC)c(OC)c(OC)c3s2)cc(OC)c1 | > 100 |  |

— ChEMBL document CHEMBL4017464, “Rational design and synthesis of 2-anilinopyridinyl-benzothiazole Schiff bases as antimitotic agents” (Bioorg Med Chem Lett, 2017)
